Results as given in ChEMBL document CHEMBL5712903, “Limitations of current in vitro models for testing the clinical potential of epigenetic inhibitors for treatment of pediatric ependymoma” (Oncotarget, 2018).
The source made the active and inactive calls. No cut-off for these calls is given here.

Assays:
[1] = Cytotoxicity against human fetal NSC assessed as reduction in cell vaibility incubated for 48 hrs by alamar blue assay; conditions: human fetal neural stem cells (NSC)
EPN1 = test: Induction of cell death in human EPN1 cells incubated for 144 hrs by LDH release assay; assay type: functional, cell-based
In short: (§1)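 LDH cytotoxicity kit read-out of cell death after 144 hrs of decitabine or vehicle exposure. Cells were plated in 96 wells and left overnight before dosing, with decitabine replenished at 24 and 48 hrs. Triplicates in three independent repeats. All drugs were dissolved in DMSO.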

DKFZ-EP1 = test: Induction of cell death in human DKFZ-EP1 cells incubated for 144 hrs by LDH release assay; assay type: functional, cell-based; in short: as §1
[2] = Antiproliferative activity against human EPN1 cells assessed as reduction in cell viability incubated for 144 hrs by MTT assay; assay type: functional, cell-based; conditions: EPN1, 144 h
In short: (§2)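 Ependymoma cells were seeded in 96-well plates and left overnight, then given decitabine or DMSO vehicle. Decitabine was replenished at 24 and 48 hrs, and MTT viability was read 144 hrs after the start. BXD-1425EPN and DKFZ-EP1 were grown in DMEM with 10% FBS; EPN1, EPN8, EPN9 and EPN10 in DMEM with 15% FBS. Triplicates, three independent repeats, % viable versus vehicle; IC50 estimated from dose-response curves.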

[3] = Antiproliferative activity against human EPN9 cells assessed as reduction in cell viability incubated for 144 hrs by MTT assay; assay type: functional, cell-based; conditions: EPN9, 144 h; in short: as §2
[4] = Antiproliferative activity against human BXD-1425EPN cells assessed as reduction in cell viability incubated for 144 hrs by MTT assay; assay type: functional, cell-based; in short: as §2
EPN9 = test: Induction of cell death in human EPN9 cells incubated for 144 hrs by LDH release assay; assay type: functional, cell-based; in short: as §1
BXD-1425EPN = test: Induction of cell death in human BXD-1425EPN cells incubated for 144 hrs by LDH release assay; assay type: functional, cell-based; in short: as §1
[5] = Antiproliferative activity against human EPN8 cells assessed as reduction in cell viability incubated for 144 hrs by MTT assay; assay type: functional, cell-based; conditions: EPN8, 144 h; in short: as §2
[6] = Antiproliferative activity against human DKFZ-EP1 cells assessed as reduction in cell viability incubated for 144 hrs by MTT assay; assay type: functional, cell-based; conditions: DKFZ-EP1, 144 h; in short: as §2
[7] = Antiproliferative activity against human EPN10 cells assessed as reduction in cell viability incubated for 144 hrs by MTT assay; assay type: functional, cell-based; conditions: EPN10, 144 h; in short: as §2
[8] = molecular target: Histone-lysine N-methyltransferase EZH2 (Homo sapiens) (UniProt Q15910); test: Inhibition of EZH2 in human BXD-1425EPN cells assessed as decrease in cell viability at 2.5 to 80 uM incubated for 72 hrs in presence of vorinostat by MTT assay; conditions: dose 2.5-80 µM
[9] = molecular target: Histone-lysine N-methyltransferase EZH2 (Homo sapiens) (UniProt Q15910); test: Inhibition of EZH2 in human EPN1 cells assessed as increase in decitabine induced cytotoxicity at 2.5 to 80 uM measured after 96 hrs in presence of decitabine by MTT assay; assay type: cell-based; conditions: dose 2.5-80 µM
In short: (§3)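 Cells were pretreated 48 hrs with decitabine, then GSK343 was added and incubation continued for a further 96 hrs before MTT viability was read. Drugs were at a fixed ratio from single-agent IC50s (0.125–4 times IC50). Triplicates, three independent repeats, % versus vehicle.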

[10] = molecular target: Histone-lysine N-methyltransferase EZH2 (Homo sapiens) (UniProt Q15910); test: Inhibition of EZH2 in human EPN9 cells assessed as increase in decitabine induced cytotoxicity at 2.5 to 80 uM measured after 96 hrs in presence of decitabine by MTT assay; assay type: cell-based; conditions: dose 2.5-80 µM; in short: as §3
[11] = molecular target: Histone-lysine N-methyltransferase EZH2 (Homo sapiens) (UniProt Q15910); test: Inhibition of EZH2 in human DKFZ-EP1 cells assessed as increase in cell death incubated for 120 hrs by LDH release assay; assay type: cell-based
In short: (§4)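 GSK343 or vehicle was added to cells plated in 96 wells the previous day. Drug was replenished after 72 hrs, and cell death was measured by LDH release kit at 120 hrs. Each condition in triplicate, three independent repeats.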

[12] = molecular target: Histone-lysine N-methyltransferase EZH2 (Homo sapiens) (UniProt Q15910); test: Inhibition of EZH2 in human EPN9 cells assessed as increase in cell death incubated for 120 hrs by LDH release assay; assay type: cell-based; in short: as §4
[13] = molecular target: Histone-lysine N-methyltransferase EZH2 (Homo sapiens) (UniProt Q15910); test: Inhibition of EZH2 in human BXD-1425EPN cells assessed as increase in decitabine induced cytotoxicity at 2.5 to 80 uM measured after 96 hrs in presence of decitabine by MTT assay; assay type: cell-based; conditions: dose 2.5-80 µM; in short: as §3
[14] = molecular target: Histone-lysine N-methyltransferase EZH2 (Homo sapiens) (UniProt Q15910); test: Inhibition of EZH2 in human DKFZ-EP1 cells assessed as increase in decitabine induced cytotoxicity at 2.5 to 40 uM measured after 96 hrs in presence of decitabine by MTT assay; assay type: cell-based; conditions: dose 2.5-40 µM; in short: as §3
[15] = molecular target: Histone-lysine N-methyltransferase EZH2 (Homo sapiens) (UniProt Q15910); test: Inhibition of EZH2 in human EPN1 cells assessed as decrease in cell viability at 2.5 to 80 uM incubated for 72 hrs in presence of vorinostat by MTT assay; conditions: dose 2.5-80 µM
[16] = molecular target: Histone-lysine N-methyltransferase EZH2 (Homo sapiens) (UniProt Q15910); test: Inhibition of EZH2 in human EPN1 cells assessed as increase in cell death incubated for 120 hrs by LDH release assay; assay type: cell-based; in short: as §4
[17] = molecular target: Histone-lysine N-methyltransferase EZH2 (Homo sapiens) (UniProt Q15910); test: Inhibition of EZH2 in human BXD-1425EPN cells assessed as increase in cell death incubated for 120 hrs by LDH release assay; assay type: cell-based; in short: as §4

Sequence of Histone-lysine N-methyltransferase EZH2 (Homo sapiens) (Q15910 whole entry, looked up): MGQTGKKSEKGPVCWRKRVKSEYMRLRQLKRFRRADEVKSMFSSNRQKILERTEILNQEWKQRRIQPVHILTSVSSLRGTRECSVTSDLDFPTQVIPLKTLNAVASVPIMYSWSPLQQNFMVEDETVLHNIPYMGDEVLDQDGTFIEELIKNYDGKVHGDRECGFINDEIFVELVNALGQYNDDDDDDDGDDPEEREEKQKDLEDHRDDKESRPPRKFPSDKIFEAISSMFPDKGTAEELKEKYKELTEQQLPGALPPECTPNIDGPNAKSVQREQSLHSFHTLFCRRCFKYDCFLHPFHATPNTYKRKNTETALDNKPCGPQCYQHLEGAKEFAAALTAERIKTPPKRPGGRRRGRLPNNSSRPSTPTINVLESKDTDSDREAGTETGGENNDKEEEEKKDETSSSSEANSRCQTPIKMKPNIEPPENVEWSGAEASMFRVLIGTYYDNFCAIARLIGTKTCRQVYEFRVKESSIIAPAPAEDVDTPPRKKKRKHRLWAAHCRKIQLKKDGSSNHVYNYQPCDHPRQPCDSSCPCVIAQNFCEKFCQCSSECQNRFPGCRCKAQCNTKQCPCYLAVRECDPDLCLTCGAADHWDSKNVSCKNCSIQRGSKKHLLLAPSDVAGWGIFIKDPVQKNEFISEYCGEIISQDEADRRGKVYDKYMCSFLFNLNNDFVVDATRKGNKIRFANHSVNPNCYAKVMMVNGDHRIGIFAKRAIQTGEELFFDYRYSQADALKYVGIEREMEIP

Cc1[nH]c2ccccc2c1CCNCc1ccc(/C=C/C(=O)NO)cc1 [PANOBINOSTAT]
IC50 at 48 h [1]: 0.08 µM

Nc1ncn([C@H]2C[C@H](O)[C@@H](CO)O2)c(=O)n1 [DECITABINE]
Activity (EPN1): inactive | Activity (DKFZ-EP1): inactive | IC50 [2]: ≥ 0.05 µM | IC50 [3]: ≥ 0.05 µM | IC50 [4]: 0.4 µM | Activity (EPN9): inactive | Activity (BXD-1425EPN): inactive | IC50 [5]: 0.05 µM | IC50 [6]: ≥ 0.05 µM | IC50 [7]: ≥ 0.05 µM

CCCc1cc(C)[nH]c(=O)c1CNC(=O)c1cc(-c2ccnc(N3CCN(C)CC3)c2)cc2c1cnn2C(C)C
IC50 at 48 h [1]: 9 µM | inhibition [8]: Active | inhibition [9]: inactive | inhibition [10]: inactive | inhibition [11]: Active | inhibition [12]: Active | inhibition [13]: inactive | inhibition [14]: inactive | inhibition [15]: Active | inhibition [16]: Active | inhibition [17]: Active
